Shown are actives, neighbours in structure and some others; about 2.5% of the full set was active somewhere.
UHRF1 MBD2 ctr = UHRF1 methyl-DNA binding inhibition | Q96T88 | UHRF1 binding to methylated oligo, TR-FRET | inhibition, % at 4.4 µM | actives 0.75% (n = 370,000) | AID 687016; in the data active means inhibition above about 21%;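 further: UHRF1 SRA domain binding a hemimethylated CpG hairpin DNA probe; 0% = median of test compound wells and 100% = reference inhibitor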
Arr AP2 block = inhibitors of human beta-arrestin and AP2 interaction. inhibition, % at 10 µM. FITC-arrestin peptide / GST-AP2 beads, flow cytometry; AP2 beta2 appendage carries R879A mutation. actives 0.31% (n = 340,000);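 active means inhibition above a set limit, near 3 SD of compounds lacking own fluorescence, cut at about 54% in these data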;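 further: plate controls were DMSO wells for no effect and 5 µM unlabelled arrestin peptide for full effect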
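System: GST-tagged AP2 beta2-adaptin appendage (R879A) on 4 µm glutathione beads / Reagent: FITC-arrestin peptide, 50 nM / Detection: HyperCyt-sampled flow cytometry, FL1 channel, ex 488/em 535 nm / Timing: 12 min plus 1 h, RT / Buffer or medium: PBS plus Tween 20 (0.05%) and BSA (0.1%)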
ABHD5 PLIN5 PPI = inhibitors of human ABHD5-perilipin-5 interaction. Q00G26+Q8WTS1. Split G. princeps luciferase complementation, luminescence, 4 h. inhibition, % at 4 µM. actives 0.78% (n = 360,000);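 active means inhibition above the mean inhibition across every tested compound plus 3 SD, cut at about 22% in these data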;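 further: 0% = DMSO only wells and the 100% control is not disclosed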
Beta2AR agonist = human beta-2 adrenergic receptor agonism by FAP. Am2.2-beta2AR cells, FAP receptor internalization, flow cytometry. response, % (test concentration not listed). actives 0.43% (n = 340,000). AID 504454;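 active means response above a set limit, near 3 SD of response in nonfluorescent compounds, cut at about 42% in these data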
Target sequence (P07550 whole entry, looked up): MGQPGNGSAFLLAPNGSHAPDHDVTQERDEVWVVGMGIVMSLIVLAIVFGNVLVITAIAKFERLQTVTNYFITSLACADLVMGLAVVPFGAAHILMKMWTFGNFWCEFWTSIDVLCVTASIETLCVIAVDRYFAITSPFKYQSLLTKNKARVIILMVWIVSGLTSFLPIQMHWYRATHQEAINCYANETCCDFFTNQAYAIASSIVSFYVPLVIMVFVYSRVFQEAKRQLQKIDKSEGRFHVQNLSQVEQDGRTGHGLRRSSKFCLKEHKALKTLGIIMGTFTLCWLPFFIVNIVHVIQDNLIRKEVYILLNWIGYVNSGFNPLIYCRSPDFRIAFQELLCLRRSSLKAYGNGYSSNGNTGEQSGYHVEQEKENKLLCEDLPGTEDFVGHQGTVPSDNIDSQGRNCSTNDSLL
MBD2 DNA inh = MBD2-methylated oligo binding inhibition; Q9UBB5; TR-FRET, MBD2 binding to methylated oligonucleotide; inhibition, % at 4.4 µM; actives 0.31% (n = 370,000); in the data active means inhibition above about 13%
Rin1-Abl PPI inh = inhibitors of human Rin1-Abl protein interaction; TR-FRET Rin1/Abl binding, biochemical; inhibition, % at 7.35 µM; actives 0.4% (n = 360,000); P00519+Q13671; AID 588664; in the data active means inhibition above about 5%, passing the limit was not always enough
Numbers without * were called inactive; / = not tested or not shown.

SMILES	UHRF1 MBD2 ctr	Arr AP2 block	ABHD5 PLIN5 PPI	Beta2AR agonist	MBD2 DNA inh	Rin1-Abl PPI inh
CCOC(=O)c1ccc(NC(=O)COc2ccc(CNCCO)cc2OCC)cc1	102*	26	-8	4	4	2
O=[N+]([O-])c1c(Nc2ccccn2)cc(Cl)c2nonc12	9	26	-9	63*	-5	4
COc1ccc(CN2C(=O)CCC2(C)c2nnnn2-c2c(C)cccc2C)cc1OC (centres undefined)	-4	/	0	/	2	/
CC(=O)c1nn(-c2ccc(Cl)cc2)cc1C(=O)c1ccc(C)cc1	26*	2	-8	-4	9	-2
Cc1ccc(NC(=O)c2cc(N3C(=O)C=CC3=O)ccc2N2CCOCC2)cc1Cl	0	-2	22	76*	-1	1
COC(=O)[C@]1(CNS(=O)(=O)C2CC2)CC(=O)N(C)[C@@H]1c1ccccc1	6	/	/	/	-3	/
Cc1cc(C)c(CN2CCC(N3CCC(C(=O)NCC4CCCO4)CC3)CC2)cc1C (centres undefined)	0	1	1	1	-6	-1
N#Cc1ccc(C(C(=O)NCc2ccccc2)n2c(=O)c(-c3cc4ccccc4[nH]3)nc3ccccc32)cc1 (centres undefined)	0	/	4	/	10	/
O=[N+]([O-])c1ccc(OCCCN2CCC(C(O)(c3ccccc3)c3ccccc3)CC2)c(Cl)c1	-2	/	/	/	-5	/
Nc1c(C(=O)Nc2ccccc2)c2nc3ccccc3nc2n1-c1ccc(O)cc1	0	17	23*	1	0	-4
CC1CCN(C(=S)NC(=O)c2ccccc2)CC1	38*	15	-5	13	-4	1
COc1ccc(-n2nc(C#N)c(Cl)cc2=O)cc1	2	10	5	90*	3	4
Cc1cc(=O)oc2cc(NC(=O)COc3cccc(C(F)(F)F)c3)ccc12	56*	28	1	1	7	3
CC(=O)Nc1cccc(C(=O)/C=C/c2ccc(/C=C/C(=O)c3cccc(NC(C)=O)c3)cc2)c1	2	/	/	/	1	/
O=C(OC12CCCN(C1)/C(=C/c1cccnc1)C2)C1CCCCC1 (centres undefined)	1	/	/	/	1	/
CCN(CC)c1ccc(NC(=O)CSc2nnc(-c3ccc(Cl)cc3)n2Cc2ccco2)cc1	1	/	/	/	3	/
CCN(CC)C(=O)CC[C@H]1CC[C@]2(CCCN(Cc3ccccc3)C2)O1	0	/	/	/	0	/
Cc1ccc(NC(=O)CN2C(=O)S/C(=C/c3ccc(-c4cc(C(=O)O)ccc4C)o3)C2=O)cc1C	33*	34	2	12	8	4
O=[N+]([O-])c1cccc(COc2ccc(CN3CCCCC3)cc2)c1	21*	-10	-3	-12	7	-1
CSCCCNC(=O)c1oc(=O)c2ccccc2c1-c1ccc(C)cc1	-1	/	/	/	-4	/
Cc1cc(C)cc(OC(C)CCN2CCC(C(O)(c3ccccc3)c3ccccc3)CC2)c1 (centres undefined)	-1	/	/	/	-6	/
Cc1cc(=O)oc2cc(OCC(=O)Nc3ccc(N4CCC(C)CC4)cc3)ccc12	-2	0	-2	51*	-6	-3
CC(C)(C)C(=O)OC12CCCN(C1)/C(=C/c1ccncc1)C2 (centres undefined)	-1	/	/	/	0	/
CSc1ccccc1NC(=O)Cc1ccccc1	23*	15	1	-6	12	0
COc1ccc(S[C@]2(C(=O)N3CCN(c4ncccn4)CC3)CC(=O)N(c3ccccc3)[C@@H]2c2ccc(OC)cc2)cc1	-1	/	/	/	-5	/
SMILES	UHRF1 MBD2 ctr	Arr AP2 block	ABHD5 PLIN5 PPI	Beta2AR agonist	MBD2 DNA inh	Rin1-Abl PPI inh
COC(=O)c1ccc2nc(-c3ccc(OC)c(OC)c3)c(Cc3ccccc3C(F)(F)F)n2c1	24*	/	/	/	5	/
Cc1cc(C)n2nc(CC(=O)NCc3ccc(F)cc3)nc2n1	99*	-2	-4	-6	2	-1
CC12CCC(=O)N1C(C(=O)Nc1nnc(SCc3ccccc3)s1)CS2 (centres undefined)	0	-1	0	11	3	3
COc1ccc(CCNC(=O)c2cc3ccccn3n2)cc1	-1	/	/	/	0	/
CCOc1cc(CNCCCN2CCOCC2)cc(Cl)c1OCC(=O)NC(C)(C)C	4	9	-6	-4	-2	-2
CN(C)C(=O)c1cc(C(=O)c2ccc(F)cc2F)c[nH]1	-1	11	2	-5	-1	1
O=C(COC(=O)c1ccccc1F)Nc1cccnc1Cl	25*	2	-7	-8	-4	0
CC(=O)Nc1cccc(C(=O)/C=C/c2ccc[nH]2)c1	-1	-7	6	-4	-1	-7
C=CCN1C(=O)[C@@H](CC(=O)NCCC(C)C)[C@]2(C(=O)OCC)CCCCC/C=C/12	0	/	/	/	-3	/
COC(=O)c1ccc(COc2ccc(/C=C(\C#N)c3nc4ccccc4[nH]3)cc2OC)o1	-5	-3	-2	43*	-6	-4
CCOc1ccccc1/C=C/C(=O)N1CCN(C(=O)c2ccco2)CC1	-1	33	10	84*	-2	0
Cc1nn(C)c(Cl)c1NC(=O)OCc1ccc(Cl)cc1Cl	53*	-1	-1	3	1	-1
COc1cc(-n2c(C)nc3cc(C(=O)N4CC(C)CC(C)C4)ccc32)cc(OC)c1OC (centres undefined)	4	/	/	/	2	/
O=C(NC1CCCCN(Cc2ccc(Cl)cc2)C1=O)c1ccc(-c2ccccc2)cc1 (centres undefined)	1	/	/	/	-3	/
COC(=O)c1ccc(CSc2nnc(NCc3ccccc3)s2)o1	13	-2	-5	4	-7	3
COCCCNC(=O)CN1C(=O)C2CCCCN2C(=O)c2ccccc21 (centres undefined)	0	/	/	/	2	/
Cc1cc(Cl)n2c(nc3cc(F)c(F)cc32)c1C#N	-6	25	6	113*	-4	0
CCCCNS(=O)(=O)/C=C/c1ccccc1CNC(=O)OC(C)(C)C	13	/	/	/	-6	/
Cc1c(NS(=O)(=O)c2ccc(F)cc2)c(=O)n(-c2ccccc2)n1C	25*	33	6	0	-2	2
COc1cc(/C=N/NC(=S)Nc2cccc(S(=O)(=O)N(C)C)c2)cc(OC)c1O	0	13	-5	-4	-2	0
Cc1ccc(C(=O)NC2CCS(=O)(=O)C2)cc1S(=O)(=O)N1CCCCCC1 (centres undefined)	23*	-1	-4	3	1	-4
CCN1CCCCC(NC(=O)c2ccc(C)cc2)C1=O (centres undefined)	0	/	/	/	0	/
CCCCN(CC)CCCNC(=O)c1cc2c(-c3ccc(OC)c(OC)c3)nn(C)c2s1	24*	-2	7	-9	12	-1
COc1cccc(C2c3c(oc4ccccc4c3=O)C(=O)N2CCCN2CCOCC2)c1OC (centres undefined)	50*	42	-2	0	-5	-2
Cc1cccc(N2CCN(C(=O)Cn3sc4nc(C)cc(C)c4c3=O)CC2C)c1 (centres undefined)	/	6	82*	29	/	-2
C=C1CC(COc2cc(=O)oc3ccccc23)(c2ccccc2)OC1=O (centres undefined)	1	5	-7	72*	-4	2
C=CCn1c(SCC#N)nc2sc(CC)cc2c1=O	28*	10	5	-5	-2	3
CCCCc1cn([C@@H](CCCCN)C(=O)N2CCNCC2)nn1	24*	6	-5	-1	6	-2
CCOc1ccc(NC(=S)C(C#N)=C2N(C)c3ccccc3N2C)cc1	22*	15	2	-7	1	2

From PubChem BioAssay
